Assay results from ChEMBL document CHEMBL3627647, “Antibacterial properties of 3-(phenylsulfonyl)-2-pyrazinecarbonitrile” (Bioorg Med Chem Lett, 2015).
Values after ≈ are worked out from the molar mass of the structure shown. Active and inactive are the calls of the source. The rule behind the calls is not given here. Peptide text beside a SMILES is read from it. * marks the point of attachment. βNA = c1ccc2cc(N*)ccc2c1

Tests used:
Klebsiella pneumoniae [1] = assay: Antibacterial activity against Klebsiella pneumoniae ATCC 77326 after overnight incubation by microplate checkerbroad assay in presence of PSPC; format: functional, organism-based
In short: (§1)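 Microplate checkerboard: PSPC at final 1–64 µg/mL crossed with polymyxin B at final 0.063–64 µg/mL; minimum growth-inhibiting concentrations alone and in combination determined and used to calculate FIC index.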

Acinetobacter baumannii [2] = assay: Antibacterial activity against Acinetobacter baumannii ATCC 17978 after overnight incubation by microplate checkerbroad assay in presence of PSPC; format: functional, organism-based
In short: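 Checkerboard microplate growth inhibition. PSPC at final 1–64 µg/mL combined with polymyxin B at final 0.063–64 µg/mL. The lowest concentrations inhibiting growth alone and in combination were used to calculate the FIC index.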

Klebsiella pneumoniae [3] = assay: Antibacterial activity against Klebsiella pneumoniae ATCC 77326 after overnight incubation by broth microdilution method; format: functional
Acinetobacter baumannii [4] = assay: Antibacterial activity against Acinetobacter baumannii ATCC 17978 after overnight incubation by broth microdilution method; format: functional
Pseudomonas aeruginosa [5] = assay: Antibacterial activity against Pseudomonas aeruginosa PA14 after overnight incubation by broth microdilution method; format: functional
Enterobacter sp. [6] = assay: Antibacterial activity against Enterobacter sp. KCTC 2625 after overnight incubation by broth microdilution method; format: functional
Enterococcus faecium = assay: Antibacterial activity against Enterococcus faecium E007 after overnight incubation by broth microdilution method; format: functional
Staphylococcus aureus [7] = assay: Antibacterial activity against methicillin-resistant Staphylococcus aureus MW2 after overnight incubation by broth microdilution method; format: functional
In short: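 Broth microdilution MIC against MRSA MW2 in Müller-Hinton broth.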

Staphylococcus aureus [8] = assay: (§2) Antibacterial activity against methicillin-resistant Staphylococcus aureus MW2 infected in young adult stage of Caenorhabditis elegans glp-4(bn2);sek-1 (km4) assessed as prolongation of survival at 0.78 to 25 ug/ml after 5 days by Sytox Orange staining-based bright field microscopic analysis relative to control; format: functional
In short: (§3)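 Young adult C. elegans glp-4(bn2);sek-1(km4) co-inoculated in 384-well plates with MRSA MW2 and 2-fold serial dilutions (0.78–100 µg/mL). DMSO ≤1%; 1% DMSO was the negative control and vancomycin the positive control. Dead worms were stained with Sytox Orange and imaged with brightfield. Survival = fraction of worm area not fluorescent.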

Staphylococcus aureus [9] = assay: as §2, with “50” for “0.78 to 25”; format: functional; details: MW2, 120 h; in short: as §3
Staphylococcus aureus [10] = assay: as §2, with “100” for “0.78 to 25”; format: functional; details: MW2, 120 h; in short: as §3
Klebsiella pneumoniae [11] = assay: Antibacterial activity against Klebsiella pneumoniae ATCC 77326 after overnight incubation by microplate checkerbroad assay in presence of polymyxin B; format: functional; in short: as §1
Acinetobacter baumannii [12] = assay: Antibacterial activity against Acinetobacter baumannii ATCC 17978 after overnight incubation by microplate checkerbroad assay in presence of polymyxin B; format: functional; in short: as §1
[13] = Toxicity in HEK293 cells assessed as cell survival rate up to 2 ug/ml after 24 hrs by WST-1 assay relative to control; format: cell-based; details: human, read-out: Survival
In short: (§4)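 HEK-293 cells treated with serial dilutions (1–64 µg/mL); rotenone as positive control. Viability read spectrophotometrically from conversion of WST-1 to formazan.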

[14] = Toxicity in HEK293 cells assessed as cell survival rate at 64 ug/ml after 24 hrs by WST-1 assay relative to control; format: cell-based; details: human, read-out: Survival; in short: as §4
HEK293 [15] = assay: Toxicity in HEK293 cells assessed as decrease in cell survival rate after 24 hrs by WST-1 assay; format: cell-based; details: human, hek293, 24 h
In short: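 HEK-293 cells treated with serial dilutions over 1–64 µg/mL; rotenone as positive control; viability read spectrophotometrically from WST-1 conversion to formazan by viable cells.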

[16] = Hemolytic activity in sheep erythrocytes at 0.063 to 64 ug/ml after 1 hr; format: ADME, cell-based, Ovis aries; details: erythrocyte
In short: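 Sheep red blood cells exposed 1 hour to serial dilutions (0.063–64 µg/ml); Triton X-100 at 0.001–1% as positive control; hemolysis scored visually and confirmed by absorbance at 540 nm.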

HEK293 [17] = assay: Toxicity in HEK293 cells assessed as mortality rate at 4 ug/ml after 24 hrs by WST-1 assay relative to control; format: cell-based; details: human, hek293, 24 h; in short: as §4
Staphylococcus aureus [18] = assay: Antibacterial activity against methicillin-resistant Staphylococcus aureus MW2 infected in young adult stage of Caenorhabditis elegans glp-4(bn2);sek-1 (km4) assessed as prolongation of survival after 5 days by Sytox Orange staining-based bright field microscopic analysis; format: functional; details: MW2, 120 h, read-out: MEC; in short: as §3
Staphylococcus aureus [19] = assay: Ratio of MIC for methicillin-resistant Staphylococcus aureus MW2 to MEC for methicillin-resistant Staphylococcus aureus MW2 infected in young adult stage of Caenorhabditis elegans glp-4(bn2);sek-1 (km4); format: functional
In short: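 The MW2 MIC was measured in Müller-Hinton broth. For the MEC, young adult glp-4(bn2);sek-1(km4) worms were co-inoculated with MW2 in 384-well plates with 2-fold dilutions (0.78–100 µg/mL), with DMSO at or below 1%. Dead worms were stained with Sytox Orange. Survival was taken as […] per well.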

Caenorhabditis elegans = assay: Toxicity in Caenorhabditis elegans glp-4(bn2);sek-1 (km4) after 5 days by Sytox Orange staining-based bright field microscopic analysis; format: organism-based; details: in vivo, 120 h
In short: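 Young adult C. elegans glp-4(bn2);sek-1(km4) co-inoculated in 384-well plates with MRSA strain MW2 and 2-fold serial dilutions (0.78–100 µg/mL), DMSO ≤1%; dead worms stained with Sytox Orange, survival from fluorescent worm area relative to total worm area.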

Staphylococcus aureus [20] = assay: Bactericidal activity against methicillin-resistant Staphylococcus aureus MW2 at 40 ug/ml measured for 4 hrs by time-kill assay; format: functional
Staphylococcus aureus [21] = assay: Bactericidal activity against methicillin-resistant Staphylococcus aureus MW2 after overnight incubation; format: functional
Staphylococcus aureus [22] = assay: Ratio of MBC to MIC for methicillin-resistant Staphylococcus aureus MW2; format: functional
Klebsiella pneumoniae [23] = assay: Antibacterial activity against Klebsiella pneumoniae ATCC 77326 after overnight incubation by broth microdilution method in presence of 64 ug/ml efflux pump inhibitor PAbetaN; format: functional
Acinetobacter baumannii [24] = assay: Antibacterial activity against Acinetobacter baumannii ATCC 17978 after overnight incubation by broth microdilution method in presence of 64 ug/ml efflux pump inhibitor PAbetaN; format: functional
Pseudomonas aeruginosa [25] = assay: Antibacterial activity against Pseudomonas aeruginosa PA14 after overnight incubation by broth microdilution method in presence of 64 ug/ml efflux pump inhibitor PAbetaN; format: functional
Enterobacter sp. [26] = assay: Antibacterial activity against Enterobacter sp. KCTC 2625 after overnight incubation by broth microdilution method in presence of 64 ug/ml efflux pump inhibitor PAbetaN; format: functional
Klebsiella pneumoniae [27] = assay: Ratio of MIC for Klebsiella pneumoniae ATCC 77326 in absence of 64 ug/ml efflux pump inhibitor PAbetaN to MIC for Klebsiella pneumoniae ATCC 77326 in presence of 64 ug/ml efflux pump inhibitor PAbetaN; format: functional
Acinetobacter baumannii [28] = assay: Ratio of MIC for Acinetobacter baumannii ATCC 17978 in absence of 64 ug/ml efflux pump inhibitor PAbetaN to MIC for Acinetobacter baumannii ATCC 17978 in presence of 64 ug/ml efflux pump inhibitor PAbetaN; format: functional
Pseudomonas aeruginosa [29] = assay: Ratio of MIC for Pseudomonas aeruginosa PA14 in absence of 64 ug/ml efflux pump inhibitor PAbetaN to MIC for Pseudomonas aeruginosa PA14 in presence of 64 ug/ml efflux pump inhibitor PAbetaN; format: functional
Enterobacter sp. [30] = assay: Ratio of MIC for Enterobacter sp. KCTC 2625 in absence of 64 ug/ml efflux pump inhibitor PAbetaN to MIC for Enterobacter sp. KCTC 2625 in presence of 64 ug/ml efflux pump inhibitor PAbetaN; format: functional
Klebsiella pneumoniae [31] = assay: Antibacterial activity against Klebsiella pneumoniae ATCC 77326 assessed as growth inhibition at 64 ug/ml after overnight incubation by broth microdilution method; format: functional, organism-based
Acinetobacter baumannii [32] = assay: Antibacterial activity against Acinetobacter baumannii ATCC 17978 assessed as growth inhibition at 64 ug/ml after overnight incubation by broth microdilution method; format: functional, organism-based
Pseudomonas aeruginosa [33] = assay: Antibacterial activity against Pseudomonas aeruginosa PA14 assessed as growth inhibition at 64 ug/ml after overnight incubation by broth microdilution method; format: functional, organism-based
Enterobacter sp. [34] = assay: Antibacterial activity against Enterobacter sp. KCTC 2625 assessed as growth inhibition at 64 ug/ml after overnight incubation by broth microdilution method; format: functional, organism-based

POLYMYXIN B
MIC (Klebsiella pneumoniae [1]): 2 µg/mL
MIC (Acinetobacter baumannii [2]): 0.125 µg/mL
MIC (Klebsiella pneumoniae [3]): 16 µg/mL
MIC (Acinetobacter baumannii [4]): 0.5 µg/mL
MIC (Pseudomonas aeruginosa [5]): 2 µg/mL
MIC (Enterobacter sp. [6]): 32 µg/mL

N#Cc1nccnc1Sc1ccccc1
MIC (Enterococcus faecium): > 64 µg/mL
MIC (Staphylococcus aureus [7]): > 64 µg/mL
MIC (Klebsiella pneumoniae [3]): > 64 µg/mL
MIC (Acinetobacter baumannii [4]): > 64 µg/mL
MIC (Pseudomonas aeruginosa [5]): > 64 µg/mL
MIC (Enterobacter sp. [6]): > 64 µg/mL

CN[C@H](CC(C)C)C(=O)N[C@H]1C(=O)N[C@@H](CC(N)=O)C(=O)N[C@H]2C(=O)N[C@H]3C(=O)N[C@H](C(=O)N[C@H](C(=O)O)c4cc(O)cc(O)c4-c4cc3ccc4O)[C@H](O)c3ccc(c(Cl)c3)Oc3cc2cc(c3O[C@@H]2O[C@H](CO)[C@@H](O)[C@H](O)[C@H]2O[C@H]2C[C@](C)(N)[C@H](O)[C@H](C)O2)Oc2ccc(cc2Cl)[C@H]1O [VANCOMYCIN]
Survival (Staphylococcus aureus [8]): >90%
survival at 50 µg/mL (Staphylococcus aureus [9]): > 97%
survival at 100 µg/mL (Staphylococcus aureus [10]): > 97%
MIC (Enterococcus faecium): 4 µg/mL (≈ 2.76 µM)

N#Cc1nccnc1S(=O)(=O)c1ccccc1
fractional inhibitory concentration index (FICI) (Klebsiella pneumoniae [11]): 0.141
MIC (Klebsiella pneumoniae [11]; Klebsiella pneumoniae, ATCC 77326): 1 µg/mL
fractional inhibitory concentration index (FICI) (Acinetobacter baumannii [12]): 0.375
MIC (Acinetobacter baumannii [12]; Acinetobacter baumannii, ATCC 17978): 4 µg/mL
viability at 24 h [13]: 90%
viability at 24 h, 64 ug/ml [14]: 8.5%
Activity (HEK293 [15]): Dose-dependent effect
Activity [16]: Non-toxic
mortality (HEK293 [17]): 69%
minimal effective concentration (Staphylococcus aureus [18]): ≤ 0.78 µg/mL
Ratio (Staphylococcus aureus [19]): >=5
Survival (Staphylococcus aureus [8]): >90%
survival at 50 µg/mL (Staphylococcus aureus [9]): 46%
survival at 100 µg/mL (Staphylococcus aureus [10]): 16%
Activity (Caenorhabditis elegans): Dose-dependent effect
MIC (Enterococcus faecium): 8 µg/mL (≈ 32.6 µM)
MIC (Staphylococcus aureus [7]): 4 µg/mL (≈ 16.3 µM)
MIC (Klebsiella pneumoniae [3]): 64 µg/mL (≈ 261 µM)
MIC (Acinetobacter baumannii [4]): 32 µg/mL (≈ 130 µM)
MIC (Pseudomonas aeruginosa [5]): > 64 µg/mL
MIC (Enterobacter sp. [6]): > 64 µg/mL
Activity (Staphylococcus aureus [20]): 100%
MBC (Staphylococcus aureus [21]): 16 µg/mL (≈ 65.2 µM)
Ratio (Staphylococcus aureus [22]): 4
MIC (Klebsiella pneumoniae [23]): 8 µg/mL
MIC (Acinetobacter baumannii [24]): 4 µg/mL
MIC (Pseudomonas aeruginosa [25]): 16 µg/mL
MIC (Enterobacter sp. [26]): 8 µg/mL
Ratio (Klebsiella pneumoniae [27]): 8
Ratio (Acinetobacter baumannii [28]): 8
Ratio (Pseudomonas aeruginosa [29]): >4
Ratio (Enterobacter sp. [30]): >8

N=C(N)NCCC[C@H](NC(=O)[C@@H](N)Cc1ccccc1)C(=O)Nc1ccc2ccccc2c1 (H-Phe-Arg-βNA)
growth inhibition (GI) (Klebsiella pneumoniae [31]): inactive
growth inhibition (GI) (Acinetobacter baumannii [32]): inactive
growth inhibition (GI) (Pseudomonas aeruginosa [33]): inactive
growth inhibition (GI) (Enterobacter sp. [34]): inactive

N#Cc1nccnc1[S+]([O-])c1ccccc1 (stereo not drawn)
MIC (Enterococcus faecium): 8 µg/mL (≈ 34.9 µM)
MIC (Staphylococcus aureus [7]): 4 µg/mL (≈ 17.4 µM)
MIC (Klebsiella pneumoniae [3]): 64 µg/mL (≈ 279 µM)
MIC (Acinetobacter baumannii [4]): 32 µg/mL (≈ 140 µM)
MIC (Pseudomonas aeruginosa [5]): > 64 µg/mL
MIC (Enterobacter sp. [6]): > 64 µg/mL
